The record followed here is ChEMBL document CHEMBL1671778, “Synthesis and serotonin transporter activity of 1,3-bis(aryl)-2-nitro-1-propenes as a new class of anticancer agents” (Bioorg Med Chem, 2011).

The target of assay [1] is T1, Sodium-dependent serotonin transporter (Homo sapiens, UniProt P31645). Nature of the assay: Inhibition of [3H]-serotonin reuptake at human SERT expressed in HEK293 cells after 15 to 20 mins by fluorescence neurotransmitter transporter assay. The assay is classed as cell-based.
Target sequence in this assay (P31645 whole entry): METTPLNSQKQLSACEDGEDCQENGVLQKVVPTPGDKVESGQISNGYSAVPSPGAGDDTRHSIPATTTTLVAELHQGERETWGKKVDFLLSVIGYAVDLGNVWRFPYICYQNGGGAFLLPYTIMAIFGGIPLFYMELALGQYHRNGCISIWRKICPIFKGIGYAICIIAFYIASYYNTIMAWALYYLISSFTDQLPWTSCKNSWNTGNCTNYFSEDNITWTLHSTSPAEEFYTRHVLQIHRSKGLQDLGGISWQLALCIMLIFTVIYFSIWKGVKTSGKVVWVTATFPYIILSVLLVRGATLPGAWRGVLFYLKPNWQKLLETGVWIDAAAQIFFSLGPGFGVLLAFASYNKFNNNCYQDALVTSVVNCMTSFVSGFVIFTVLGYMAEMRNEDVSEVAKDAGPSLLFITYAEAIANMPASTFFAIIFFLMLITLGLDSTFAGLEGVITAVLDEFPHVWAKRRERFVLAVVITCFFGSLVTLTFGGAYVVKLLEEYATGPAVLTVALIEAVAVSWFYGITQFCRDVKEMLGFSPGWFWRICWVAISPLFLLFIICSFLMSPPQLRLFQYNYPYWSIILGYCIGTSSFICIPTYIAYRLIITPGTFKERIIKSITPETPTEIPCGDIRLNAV
The subject of assay [2] is HEK293. Put plainly: Cytotoxicity against human HEK293 cells assessed as decrease in cell viability after 48 hrs neutral red dye assay. The note with it: HEK293, 48 h. The assay is classed as functional, cell-based. Put shortly: (§1)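 5x10^4 cells/well grown to sub-confluence (24-36 h), then exposed to compound 48 h. Neutral red dye 3+1 h, solubilised in 50% ethanol/1% acetic acid, absorbance 540 nm (690 nm background). Viability as percent of vehicle-treated cells; pEC50 by non-linear sigmoidal regression over 4 concentrations, triplicate on two independent days. Controls 30 mM sodium azide, 2% Triton-X. HEK293-hSERT cells kept in Geneticin, used up to 30 passages.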

The test system of assay [3] is DG-75. Put plainly: Cytotoxicity against human chemoresistant DG75 cells expressing SERT assessed as decrease in cell viability 10 or 50 uM after 72 hrs Alamar blue assay. The assay is classed as functional, cell-based. The note with it: DG-75, 72 h. Put shortly:
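1-5x10^4 cells/200 µl given 10 or 50 µM for 24 h (MUTU-I, MDA-MB231, PBMC) or […]. Alamar Blue at 37 °C in the dark 4-6 h, then fluorescence read with 544/590 nm. Media-only background subtracted; untreated cells set as 100% viability. Mean of six points (triplicate, two independent days). PBMCs from a healthy donor, isolated by ficoll density separation.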
Background: The colour change of resazurin is a common sign of viable cells or microbes.

Assay [4] relates to SH-SY5Y. Put plainly: Cytotoxicity against human SH-SY5Y cells expressing human SERT assessed as decrease in cell viability after 48 hrs neutral red dye assay. The assay is classed as functional, cell-based.
The subject of assay [5] is HEK293. Put plainly: Cytotoxicity against human HEK293 cells expressing human SERT assessed as decrease in cell viability after 48 hrs neutral red dye assay. The assay is classed as functional, cell-based. The note with it: HEK293, 48 h. In outline: as §1
Assay [6] concerns the target T1, Sodium-dependent serotonin transporter. The note with it: HEK293, at 100 µM.
Target sequence in this assay (P31645 whole entry, looked up): as the sequence (P31645 whole entry) above
Assay [7] can be described thus: Antiproliferative activity against human chemosensitive MUTU-I cells after 24 hrs Alamar blue assay. The assay is classed as functional, cell-based. Put shortly: (§2)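 Alamar Blue viability: 1-5x10^4 cells/well treated 24 h, then Alamar Blue (pre-warmed) 4-6 h at 37 °C in the dark. Fluorescence read at 590 nm (excitation 544 nm), background of medium plus dye subtracted, untreated cells = 100% viability. Miconazole 10 µM as cell-death control. Range 1 µM-1 mM, triplicate on two independent days. pEC50 from non-linear sigmoidal regression.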

Assay [8] concerns SH-SY5Y. Nature of the assay: Antiproliferative activity against human SH-SY5Y cells after 24 hrs Alamar blue assay. The assay is classed as functional, cell-based. In outline: as §2
Assay [9] relates to DG-75. Nature of the assay: Antiproliferative activity against human DG75 cells after 24 hrs Alamar blue assay. The assay is classed as functional, cell-based. The note with it: DG-75, 24 h. In outline: as §2
In assay [10] the target is T1, Sodium-dependent serotonin transporter. The note with it: HEK293, at 1 µM.
Target sequence in this assay (P31645 whole entry, looked up): as the sequence (P31645 whole entry) above

The term IC50 denotes the point on the concentration scale where inhibition reaches its midpoint. The EC50 is the concentration needed to bring the measured effect to its halfway point. With `CC(N)Cc1ccc2c(c1)OCO2` (stereo not drawn) [TENAMFETAMINE], in [1], half-maximal inhibition (IC50) was put at 0.9 µM. Besides, the half-maximal effective concentration (EC50) is 316 µM in [2], 2000 µM in [3], above 10000 µM in assay [4] and 631 µM in assay [5].

What is called inhibition is how much of the control response was suppressed. The low end stands for little suppression, the high end for strong suppression. As to `O=CNC(Cc1ccc2c(c1)OCO2)Cc1ccc2c(c1)OCO2`, the inhibition came out at 55% in assay [6] and 18% in assay [10]. For the same compound, the EC50 in assay [2] was above 10000 µM; in assay [3] it was 15.8 µM; in [4] it was above 10000 µM; in [7], 63.1 µM; in [8] it was 224 µM; in assay [9] it was 158 µM. For the same compound, in assay [5], the concentration giving a half-maximal response (EC50) is 1580 µM.

On to `O=[N+]([O-])/C(=C\c1ccc(Cl)cc1)Cc1ccc(Cl)cc1Cl`, for which the EC50 is 3.16 µM in [7], 25.1 µM in assay [8] and 3.16 µM in assay [9].

Turning to `COc1ccc(CC(Cc2ccc(OC)cc2)NC=O)cc1`, the values for the inhibition in assay [6] and in assay [10] were 18% and 8%, respectively. Besides, the EC50 was 31.6 µM in [2]; 1580 µM in assay [3]; above 10000 µM in assay [4]; 200 µM in [7]; 316 µM in [8]; 200 µM in [9]. For the same compound, the EC50 in assay [5] is 3980 µM.

With `O=C(Cc1ccc2c(c1)OCO2)Cc1ccc2c(c1)OCO2`, the EC50 in assay [2] is 1260 µM; in assay [3], 3160 µM; in assay [4] it was above 10000 µM; in [7], 100 µM; in assay [8], 251 µM; in assay [9], 158 µM. Further, in assay [5], the half-maximal effective concentration (EC50) is 5010 µM.

`CCNC(Cc1ccc(SC)cc1)Cc1ccc(SC)cc1`: the values for the inhibition in assay [6] and in [10] were 92% and 31%, respectively. Moreover, in [1], the IC50 is 2.2 µM. Moreover, the 50% effective concentration (EC50) in [2] is 1260 µM; in assay [3], 12.6 µM; in assay [4], 15.8 µM; in assay [5], 25.1 µM.

As to `OC(Cc1ccc2c(c1)OCO2)Cc1ccc2c(c1)OCO2`, the EC50 in assay [7] was 39.8 µM; in [8] it was 158 µM; in [9], 126 µM.

For the compound `COc1ccc(CC(N)Cc2ccc(OC)cc2)cc1`, the inhibition in assay [6] was 65%; in [10] it was 11%. For the same compound, the EC50 is 31.6 µM in assay [2]; 20 µM in assay [3]; 20 µM in assay [4]; 794 µM in assay [7]; 20 µM in [8]; 398 µM in assay [9]. Moreover, in assay [5], the concentration for a half-maximal effect (EC50) was 25.1 µM.

As for `CSc1ccc(CC(C)N)cc1` (stereo not drawn) [4-METHYLTHIOAMPHETAMINE], the concentration for half-maximal inhibition (IC50) in assay [1] worked out at 0.2 µM. Further, the EC50 in assay [2] was 20 µM; in assay [3] it was 316 µM; in [4], 631 µM; in assay [5], 25.1 µM.

In the case of `CSc1ccc(CC(Cc2ccc(SC)cc2)NC(C)=O)cc1`, the inhibition in assay [6] stood at 28%; in [10], 0%. Also, the concentration giving a half-maximal response (EC50) was 3980 µM in assay [3]; 3980 µM in assay [4]; 158 µM in assay [7]; 15800 µM in assay [8]; 398 µM in [9]; 39.8 µM in [5].

Regarding `CN(C)CCCC1(c2ccc(F)cc2)OCc2cc(C#N)ccc21` (stereo not drawn) [CITALOPRAM], the EC50 in assay [2] was 15.8 µM; in [3], 12.6 µM; in assay [4] it was 25.1 µM.

As for `CC(=O)NC(Cc1ccc2c(c1)OCO2)Cc1ccc2c(c1)OCO2`, the EC50 in assay [2] was 3980 µM; in assay [3] it was 1260 µM; in assay [4], above 10000 µM; in assay [5], above 10000 µM.

For `CNC(C)Cc1ccc2c(c1)OCO2` (stereo not drawn) [MIDOMAFETAMINE], in assay [1], the midpoint of inhibition, the IC50, lay at 1.1 µM. The concentration for a half-maximal effect (EC50) in assay [2] was 251 µM; in [3] it was 31.6 µM; in assay [4] it was above 10000 µM; in assay [5] it was 501 µM.

Take `NC(Cc1ccc2c(c1)OCO2)Cc1ccc2c(c1)OCO2`: the inhibition in [6] is 77%; in assay [10], 44%. In [1], this compound displayed an IC50 of 1.6 µM. Also, the EC50 was 25.1 µM in assay [2]; 15.8 µM in assay [3]; 31.6 µM in [4]; 50.1 µM in assay [7]; 31.6 µM in assay [8]; 251 µM in assay [9]. Besides, the EC50 in assay [5] is 31.6 µM.

For `ON=C(Cc1ccc2c(c1)OCO2)Cc1ccc2c(c1)OCO2`, the EC50 in assay [7] is 25.1 µM; in assay [8] it was 63.1 µM; in assay [9], 50.1 µM.

Consider `CSc1ccc(C/C(=C/c2ccc(Cl)cc2)[N+](=O)[O-])cc1`, for which the 50% effective concentration (EC50) in [7] is 3.16 µM; in assay [8], 20 µM; in assay [9], 7.94 µM.
